# Screens: PubChem, several laboratories
# Rpn11 block: Rpn11 (PSMD14) deubiquitinase inhibitors, primary screen, biochemical, fluorescence polarization, uHTS. 26S proteasome non-ATPase regulatory subunit 14 (Homo sapiens), O00487. human 26S proteasome, Ub4-pepOG fluorescence polarization; 20S core pre-blocked with epoxomicin. inhibition, % at 20 µM. hit rate 0.59% among 360,000. AID 588493, 2011;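 active means inhibition at 20 µM, scaled to each plate's controls, above about 33%, limit read from the data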
# CSN deneddyl inh: inhibitors of CSN-mediated cullin deneddylation, primary screen, biochemical, fluorescence polarization, uHTS. COP9 signalosome complex subunit 5 (Homo sapiens), Q92905. Purified CSN, SCF-Nedd8-OG deneddylation. inhibition, % at 12.5 µM. hit rate 0.38% among 360,000. AID 651999, 2013;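 active means pattern-corrected inhibition above about 35%, with an unprinted fluorescence ratio check between 0.5 and 1.5, limit read from the data, passing the limit was not always enough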;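 further: 0% = enzyme with substrate and 100% = substrate without enzyme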
#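 Assay system: purified human Csn5 enzyme expressed in HEK293T cells; Input: 0.24 nM Csn5 enzyme, final concentration; Reagent: 10 nM SCFSkp2-Nedd8OG; Compound dosing: 12.5 µM single point; Times: reaction 90 min, room temperature; Technique: fluorescence polarization readout.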
# HNF4A DNA FP: change in binding of human HNF4A to DNA, primary screen, biochemical, fluorescence polarization, FITC-DNA | Hepatocyte nuclear factor 4-alpha (Homo sapiens), P41235 | hit rate 0.3% among 360,000 | activity change, % at 10 µM | 1 h | AID 1224865, 2016; in the data active means activity change above about 30%, passing the limit was not always enough
# Target sequence (P41235 whole entry, looked up): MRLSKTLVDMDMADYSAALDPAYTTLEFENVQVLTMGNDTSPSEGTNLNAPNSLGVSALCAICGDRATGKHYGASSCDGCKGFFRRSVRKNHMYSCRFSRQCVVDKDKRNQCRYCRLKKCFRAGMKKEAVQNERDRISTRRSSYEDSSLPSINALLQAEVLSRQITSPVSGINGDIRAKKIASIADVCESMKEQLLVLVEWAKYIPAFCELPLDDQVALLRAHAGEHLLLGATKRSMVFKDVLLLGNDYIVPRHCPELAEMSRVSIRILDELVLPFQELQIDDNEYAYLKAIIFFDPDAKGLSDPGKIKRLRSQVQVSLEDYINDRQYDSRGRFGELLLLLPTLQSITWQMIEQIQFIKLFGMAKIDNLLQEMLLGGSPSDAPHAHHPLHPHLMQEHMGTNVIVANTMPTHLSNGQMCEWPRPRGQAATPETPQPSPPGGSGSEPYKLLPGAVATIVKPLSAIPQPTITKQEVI
# Myeloid diff 2: induction of myeloid progenitor differentiation, primary screen, cell-based, flow cytometry, MLPCN library. ER-HoxA9 myeloid progenitors, lysozyme-GFP differentiation. calls only at 10 µM. hit rate 1% among 360,000;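 active means normalized GFP-positive differentiation at or above the plate's own cutoff, the solvent-only control mean plus 3 SD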;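 further: cells exposed to compound for four days before flow analysis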
# TPT1 inh: Candida albicans TPT1 enzyme inhibitors, primary screen, biochemical, fluorescence polarization; hit rate 0.81% among 300,000; tRNA 2'-phosphotransferase TPT1 (Candida albicans SC5314); recombinant caTPT1, FP RNA substrate dephosphorylation; inhibition, % at 5 µM;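 active means inhibition above the mean of all tested compounds plus 3 SD, set per screening campaign, cut at about 24% in these data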;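 further: plate controls were DMSO alone for no effect and ferristatin control at 100 nM for full effect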
# caTPT1 confirm: Candida albicans TPT1 inhibitors, confirmation, biochemical, fluorescence polarization, triplicate | hit rate 74% among 2,400 | inhibition, % at 5 µM | recombinant caTPT1, RNase T1 coupled | shares compounds with TPT1 inh;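 active means inhibition above the primary screen limit, the mean inhibition of all tested compounds plus 3 SD, cut at about 25% in these data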
# RNase T1 inh: RNase T1 inhibitors, counter-screen for TPT1 inhibitor project, biochemical, fluorescence polarization; inhibition, % at 5 µM; shares compounds with TPT1 inh; hit rate 83% among 2,400; AID 2153, 2009; RNase T1 cleavage, 1536-well;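 active means inhibition above the solvent-only control well mean plus 3 SD, limit set per screening run, cut at about 23% in these data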;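 further: plate controls were DMSO wells with enzyme for no effect and wells without RNase T1 for full effect; inhibitors block cleavage so intact labeled substrate keeps polarization high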
# Target sequence (P00651 whole entry, looked up): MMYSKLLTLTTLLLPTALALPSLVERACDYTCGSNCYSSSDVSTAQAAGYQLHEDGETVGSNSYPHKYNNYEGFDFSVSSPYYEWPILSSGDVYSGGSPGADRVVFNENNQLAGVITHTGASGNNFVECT
# * = called active by the depositor; i = inactive; ? = inconclusive; . = no result given; + = active, no number. Compounds with a hit are over-represented: about 2.3% of the library has one in this group of screens.
SMILES,Rpn11 block,CSN deneddyl inh,HNF4A DNA FP,Myeloid diff 2,TPT1 inh,caTPT1 confirm,RNase T1 inh
O=C(NCCc1ccc(Cl)cc1)c1ccc2c(c1)OCCO2,1,-1,-7,i,2,.,.
Cc1c(C)n2c(SCC(=O)N3CCOCC3)nnc2[nH]c1=O,0,-5,-3,i,-2,.,.
COc1ccc(N/C=C2\CCc3ccccc3C2=O)cc1,.,18,22,i,51*,59*,71*
C[C@@H]1CN([C@H](C)CO)C(=O)CCCn2nncc2CO[C@H]1CN(C)S(=O)(=O)c1ccccc1F,-1,-2,-3,i,.,.,.
COc1cc(/C=C(\C#N)c2nc3ccccc3s2)ccc1OCC(=O)Nc1ccccc1,.,40*,33*,+,60*,32*,44*
Cn1cccc1C(=O)NNC(=O)COc1ccccc1Cl,0,-1,1,i,.,.,.
CCOc1ccc(C2C(C#N)=C(N)SC(N)=C2C#N)cc1OC,.,.,.,.,115*,39*,56*
CCN(CC)c1ccc(/C=C(\C#N)C(N)=S)cc1,.,-76,103,+,104*,-3,10
O=C(NCc1ccco1)c1cnc2sccn2c1=O,-4,2,-5,i,-2,.,.
O=C1c2cccc3c(N4CCCCC4)ccc(c23)C(=O)N1CCO,-103,-70,-30,i,50*,4,18
CN(C)c1ccc(/C=C/c2cccc[n+]2[O-])cc1,37,-2,17,i,8,.,.
COc1ccc(Nc2nc3c(C)cccc3cc2C#N)c(OC)c1,15,2,-4,i,2,.,.
COc1ccc(C(CCNC(C)c2ccccc2)C(C)C)cc1 (stereo unspecified),-3,1,0,i,-2,.,.
CCN(c1ccc(OC)cc1)S(=O)(=O)c1ccc2c(c1)CC(C)N2C(=O)C1CC1 (stereo unspecified),-4,1,-2,i,-1,.,.
CCOC(=O)C1=C(C)NC(=S)NC1/C=C/c1ccccc1 (stereo unspecified),-6,-4,-2,i,-2,.,.
COc1ccc(C(=O)N/N=C/c2sc3ccccc3c2O)cc1,.,104,126,i,139*,145*,135*
COc1cccc(C(C)(O)c2nc(-c3ccoc3)cs2)c1 (stereo unspecified),10,8,5,i,.,.,.
Cc1cc(C)nc(NNC(=O)NC2CCCCC2)n1,-4,-7,-1,i,-2,.,.
O=C1C=C(c2cccc(CO)c2)C[C@@H](c2ccc(Cl)cc2)C1,2,-5,3,i,.,.,.
COc1ccc(OC)c(/C=C2/Sc3ccccc3C2=O)c1,.,63,75,i,111*,101*,102*
O=C1NC(=S)N/C1=C\c1ccc(N2CCOCC2)cc1,30,7,16,i,26*,26*,33*
Cc1ccc(S(=O)(=O)NC(C(=O)Oc2ccc3ccc(=O)oc3c2)c2ccccc2)cc1 (stereo unspecified),-8,2,2,i,1,.,.
CCOc1ccc2nc(NC(=O)CN3CCN(CC)CC3)sc2c1,4,-5,-2,i,.,.,.
CN(C)c1ccc(/C=C/c2nc3ccccc3c(=O)n2CCO)cc1,.,94,113,i,80*,84*,95*
C=CCN1C(=O)/C(=C/C=C2/N(CC)c3ccc(S(=O)(=O)N(C)C)cc3N2CC)SC1=S,.,28,-55,+,161*,144*,138*
SMILES,Rpn11 block,CSN deneddyl inh,HNF4A DNA FP,Myeloid diff 2,TPT1 inh,caTPT1 confirm,RNase T1 inh
COc1ccc(C2CC(c3c(O)cc(C)oc3=O)=NCCS2)c(OC)c1 (stereo unspecified),19,7,5,.,42*,5,12
CCC(c1nnnn1Cc1ccco1)N(CCc1ccccc1)Cc1cc2cc(C)ccc2[nH]c1=O (stereo unspecified),8,7,-1,i,12,.,.
C=C(C)Cn1c2ccc(NC(=O)NCCc3ccccc3)cc2c(=O)n1C,6,-2,-3,i,.,.,.
O=[N+]([O-])c1ccc(-c2nc(-c3cccs3)c(-c3cccs3)[nH]2)cc1,.,28,32,i,63*,60*,77*
O=C(Nc1ccc2c(c1)OCCO2)C(CCc1ccccc1)N1CCC(Cc2ccccc2)CC1 (stereo unspecified),0,-1,2,i,.,.,.
O=[N+]([O-])c1ccc(C[n+]2cccc3ccccc32)cc1,.,17,4,i,56*,27*,36*
O=[N+]([O-])c1ccc(N2CCCCC2)cc1N1CCOCC1,-2,4,3,i,25*,9,12
CCN(CC)c1ccc(C=C(c2nnnn2-c2ccccc2)c2nnnn2-c2ccccc2)cc1,.,22,30,i,69*,94*,104*
N#C/C(=C/c1ccc(N2CCOCC2)o1)c1ccc(Cl)cc1,.,8,138,i,163*,165*,155*
O=C(O)C1Nc2c(O)cc(Cl)c([N+](=O)[O-])c2C2C=CCC12 (stereo unspecified),30,83,-77,i,84*,15,10
COc1ccc(-c2csc(NC(=O)CSc3nc(C)cs3)n2)cc1,6,-2,-2,i,1,.,.
Cc1ccc(S(=O)(=O)c2c(N)n(Cc3ccco3)c3nc4ccccc4nc23)cc1,4,-13,-12,i,27*,18,29*
CCOCCn1c(CN(Cc2ccccc2)Cc2ccccc2)nc2c1c(=O)n(C)c(=O)n2C,1,0,1,?,5,.,.
COc1ccc(CCC(=O)OCC(=O)Nc2sccc2C(N)=O)cc1OC,-6,2,2,i,.,.,.
COc1ccc(C(=O)/C=C/c2ccc(N(C)C)cc2)c(OC)c1,.,90,125,+,101*,103*,102*
CC(=O)/C(N=Nc1cc(C)ccc1O)=C(\C)O,.,27,20,+,44*,29*,48*
CCc1ccc(/C(C)=N\Nc2ccc([N+](=O)[O-])cc2)cc1,33,15,25,+,81*,56*,71*
CCOC(=O)CC1(C)Sc2ccccc2N1S(=O)(=O)c1ccc(C)cc1 (stereo unspecified),.,1,2,i,.,.,.
